# Compound activity (PubChem)
# RAM network inh: yeast RAM network inhibition. 190,000 tested, 1.8% active. S. cerevisiae dse1pr::URA3 reporter, 5-FOA growth OD615, 2 d; analog-sensitive cbk1-as2 kinase mutant strain. inhibition, % at 50 µM;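 active = inhibition above a set limit, 3 SD over mean compound inhibition, cut at about 8.4% in these data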;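 note: 0% = DMSO-only wells with no growth and 100% = 10 µM 1-NA-PP1 full growth; inhibition rescues growth on 5-FOA so higher OD means more RAM inhibition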
# NPY1 pot ag: potentiates or activates human NPY-Y1 receptor; NPY-Y1 expressing cells, potentiator/agonist activation; 220,000 tested, 0.37% active; P25929; AID 1304; activation, % at 3.6 µM; in the data active = activation above about 33%, passing the limit was not always enough;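 note: cells stimulated with NPY at EC10 then isoproterenol at EC100; 0% = low agonist plus stimulus and 100% = saturating agonist plus stimulus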
# WT yeast gro inh: growth inhibition of WT yeast, mitochondrial fusion screen. mitochondrial fusion phenotypic screen, WT strain. inhibition, % at 10 µM. 190,000 tested, 2.1% active; in the data active = inhibition above about 58%; tested in S. cerevisiae
# NPY Y1 blocker: NPY-Y1 (human) receptor antagonism; P25929; HEK293-CNG Y1 cells, membrane potential fluorescence; NPY at EC95, then isoproterenol; inhibition, % at 3.6 µM; 200,000 tested, 1% active; AID 1040;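 active = inhibition above the campaign mean inhibition of all tested compounds plus 3 SD, cut at about 20% in these data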;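 note: 0% = DMSO wells given NPY plus isoproterenol and 100% = isoproterenol alone without NPY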
#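 System: HEK293 cells with Y1 receptor plus CNG channel / Probe or stimulus: NPY 25 nM then isoproterenol 1 µM plus Ro 20-1724 25 µM / Compound: one concentration, 3.6 µM, in 0.4% DMSO / Schedule: compound incubation 1 h at room temperature, readout 45 min post-stimulation / Measured by: membrane potential fluorescence / Read-out: % inhibition of NPY effect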
# NPY-Y2 PAM-ag: potentiators or agonists of human neuropeptide Y receptor Y2; P49146; cells expressing NPY-Y2, potentiator/agonist read-out; activation, % at 3.6 µM; 220,000 tested, 0.45% active; in the data active = activation above about 27%;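 note: cells stimulated with NPY near EC25 plus isoproterenol at EC100; 0% = vehicle plus submaximal agonist and 100% = vehicle plus saturating agonist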
# Target sequence (P49146 whole entry, looked up): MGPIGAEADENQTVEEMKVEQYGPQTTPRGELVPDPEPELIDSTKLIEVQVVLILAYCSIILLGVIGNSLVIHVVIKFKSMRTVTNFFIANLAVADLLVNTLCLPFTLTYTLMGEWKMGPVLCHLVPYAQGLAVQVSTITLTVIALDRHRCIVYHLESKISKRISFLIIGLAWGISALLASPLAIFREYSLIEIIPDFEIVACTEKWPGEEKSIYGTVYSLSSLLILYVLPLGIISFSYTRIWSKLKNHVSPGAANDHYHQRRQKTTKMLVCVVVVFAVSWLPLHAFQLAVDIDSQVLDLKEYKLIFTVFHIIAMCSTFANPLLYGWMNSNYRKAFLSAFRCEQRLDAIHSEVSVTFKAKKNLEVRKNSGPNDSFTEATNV
# NPY-Y2 antag: NPY-Y2 (human) receptor antagonism; P49146; NPY-Y2 expressing cells, antagonist mode; inhibition, % at 2.7 µM; 140,000 tested, 0.99% active; AID 793; in the data active = inhibition above about 17%;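 note: 0% = vehicle with agonist challenge and 100% = reference antagonist with challenge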
# * = called active by the depositor; . = no result shown. Compounds with a hit are over-represented: about 4.9% of the library has one in this group of screens.
SMILES,RAM network inh,NPY1 pot ag,WT yeast gro inh,NPY Y1 blocker,NPY-Y2 PAM-ag,NPY-Y2 antag
O=C(CCCSc1nnnn1-c1cccc2ccccc12)c1ccc(F)cc1,9.4*,-16,11,10,-6,8
COc1ccc(CNC(=O)c2cccnc2Sc2ccc(C)c(C)c2)cc1,9.3*,-5,-4,4,-4,2
Cc1cc(NC(=O)c2cccc(S(=O)(=O)N3c4ccccc4CC3C)c2)no1 (configuration not stated),.,13,.,.,-14,.
O=C1NC(=NCc2ccccc2)S/C1=C\c1ccccc1,6,-21,-3,4,-5,1
O=C(COC(=O)Cc1cccc2ccccc12)Nc1ccccc1-c1ccccc1,11*,-14,49,6,3,6
CCC/S(C)=N/S(=O)(=O)c1ccc(C)cc1 (configuration not stated),1,-11,18,2,7,1
CC1Oc2ccccc2C=C1/C=N/NC(=O)c1ccccc1O (configuration not stated),5,-26,71*,1,-4,8
O=c1oc2cc(O)ccc2cc1-c1nc2c(s1)CCc1ccccc1-2,3,-6,98*,3,28,2
Cc1cc(Br)ccc1SCC(=O)OCC(=O)NCc1ccco1,.,-25,.,.,-38,.
O=C(NNC(=O)c1cccc(Br)c1)C(=O)N1CCCCC1,3,-4,-10,3,2,0
Cc1nn(C(C)(C)C)c(OC(=O)c2ccco2)c1Sc1ccccc1,6,0,-22,3,12,6
CCOC(=O)C1=C(c2ccccc2)O/C(=C(\C(=O)OC)C(F)(F)F)S1,11*,-1,-15,10,10,16
CC(C)CCN1CCN(Cc2cccc3nonc23)CC1CCO (configuration not stated),-1,5,-2,10,4,.
OC(CCN1CCOCC1)(c1ccc(Cl)cc1)C1CCCCC1 (configuration not stated),0,-20,13,11,-18,8
CC(C)c1ccc(NC(=S)NCc2cccs2)cc1,1,14,67*,-8,12,-1
Cc1cccc(N(CC(O)CON=C2c3ccccc3-c3ccccc32)S(C)(=O)=O)c1 (configuration not stated),9.8*,-11,63*,-1,2,1
COc1ccc(Cc2[nH]n3c(=O)c(Cl)c(C)nc3c2-c2ccccc2)cc1,11*,18,2,-7,6,.
CCOC(=O)C(CCCOc1ccc(C(C)CC)cc1)C(=O)OCC (configuration not stated),0,-18,17,6,-8,1
CCOc1cc(-c2nc(-c3ccncc3)no2)cc(OCC)c1OCC,1,-9,-6,-5,5,2
COc1cccc(OCC(O)CN2CCOCC2)c1 (configuration not stated),-1,60*,-3,-6,45*,2
Cn1c(CO)cnc1SCc1ccc(Cl)cc1,2,-5,5,-7,-13,-1
N/C(Cc1ccc([N+](=O)[O-])cc1)=N\OC(=O)c1ccc2ccccc2c1,2,-30,81*,0,-33,6
O=S(=O)(c1ccc2ccccc2c1)N1CCN=C1SCc1cccnc1,0,-9,1,7,1,.
CCOC(=O)c1c(C)[nH]c(C2=NNC(=Nc3ccccc3)SC2)c1C,1,5,65*,-5,11,-1
CC1=C(C(=O)OCc2ccccc2)C(c2cccc([N+](=O)[O-])c2)NC(=O)N1CCCCCC(=O)O (configuration not stated),11*,7,-5,-5,11,1
SMILES,RAM network inh,NPY1 pot ag,WT yeast gro inh,NPY Y1 blocker,NPY-Y2 PAM-ag,NPY-Y2 antag
CN(NS(=O)(=O)c1ccc(Br)cc1)c1nc(C(F)(F)F)nc2ccccc12,3,-6,77*,1,13,.
CCSC(=O)N(CC)CC(=O)Nc1c(CC)cccc1CC,1,-21,2,16,-4,20*
COC(=O)c1c(NC(=O)CCC(=O)O)sc2c1CCCCC2,0,-14,-29,2,-26,6
CN(C)CCCN(C(=O)c1ccc2c(c1)CCCC2)c1nc2ccc(Cl)cc2s1,0,-8,80*,1,-8,6
O=C(NC1=NCCS1)c1cc(-c2cccc(Br)c2)nc2ccccc12,2,10,80*,-3,10,-2
COc1cccc2cc3c(=O)n(-c4ccccc4)nc-3oc12,3,-7,12,1,-9,2
COC(=O)c1ccccc1NS(=O)(=O)c1ccc(F)cc1,-1,-24,14,14,1,3
COc1ccc(-c2ccnc(SCC(=O)c3ccc(Cl)cc3)n2)cc1,8.9*,-4,30,4,1,15
CC(C)(C)n1nnnc1C(c1cccs1)N(Cc1cccnc1)Cc1ccccc1Cl (configuration not stated),0,11,74*,14,-3,5
COc1ccc(CNC(=O)COC(=O)CCCOc2ccc(Cl)cc2Cl)cc1,9.6*,-26,-6,5,-17,6
CCn1c(=O)c(C(=O)Nc2nc3ccccc3[nH]2)c(O)c2ccccc21,0,-46,84*,14,1,1
CCOC(=O)C1=C(C)N(C)C(C)=C(C(=O)OCC)C1c1ccc(C(=O)OC)cc1,0,-15,19,35*,-13,25*
CC1CCCN(C(=O)c2sc3cc([N+](=O)[O-])ccc3c2Cl)C1 (configuration not stated),0,13,-1,-6,15,5
Cc1ccc(-c2csc(NC(=O)CSc3nc4ccccc4[nH]3)n2)cc1,9.8*,21,-9,3,-1,-1
Cc1ccc(S(=O)(=O)N2CCC(C(=O)Nc3nnc(-c4ccco4)s3)CC2)cc1,3,44*,-4,-8,52*,0
OC1CCN(c2c3c(nc4cc(-c5cccc(F)c5)nn24)CCCC3)CC1,0,1,23,-2,6,1
CCCCn1c(-c2nonc2N)nc2ccccc21,.,-31,-3,2,-10,9
COCCN(C(=S)Nc1cc(C)cc(C)c1)C(C)c1ccco1 (configuration not stated),3,0,61*,3,-8,.
CCOc1ccc(C(=O)Cc2ccc3oc(C(=O)O)cc3c2)c(O)c1,3,-37,2,-3,-12,2
Cc1nc2sc3c(c2c(=O)n1/N=C/c1ccco1)CCCC3,-1,104*,3,-14,103*,0
CCOC(=O)C1(CCOc2ccccc2)CCN(Cc2ccc(-n3cccn3)cc2)CC1,1,-7,14,7,-28,.
O=C(Nc1ccc(C(=O)O)cc1)/C(=C\c1ccc2c(c1)OCO2)NC(=O)c1ccc(Br)cc1,11*,-13,-11,-6,3,.
CCOC(=O)c1cc(CC)sc1NC(=O)c1ccc2c(c1)OCCO2,6,-9,4,4,0,3
